The results in this text go back to ChEMBL document CHEMBL1821591, “Cytotoxic bipyridines from the marine-derived actinomycete Actinoalloteichus cyanogriseus WH1-2216-6” (J Nat Prod, 2011).

One experiment concerns Pseudomonas aeruginosa. Kind of experiment: Antimicrobial activity against Pseudomonas aeruginosa after 24 hrs by agar dilution method. Format: functional.
The next experiment has as its system HL-60. The experiment in a line: Cytotoxicity against human HL60 cells after 72 hrs by MTT assay. In kind it is functional, cell-based. The following applies: HL-60, 72 h. The method in brief:
(§1)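 MTT read-out on HL-60, K562 and KB; activity expressed as IC50 in μM.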
(In general: Formazan colour is commonly taken as a measure of viable cells.)

The test system of the next experiment is K562. Kind of experiment: Cytotoxicity against human K562 cells after 72 hrs by MTT assay. In kind it is functional, cell-based. The following applies: K562, 72 h. The gist of the method:
as §1

In another experiment the test system is KB. The experiment in a line: Cytotoxicity against human KB cells after 72 hrs by MTT assay. In kind it is functional, cell-based. The gist of the method:
as §1

A further experiment concerns Escherichia coli. The experiment in a line: Antimicrobial activity against Escherichia coli after 24 hrs by agar dilution method. Format: functional. A general note: In agar dilution the substance is mixed into plates at graded concentrations.
The next experiment relates to A549. The experiment in a line: Cytotoxicity against human A549 cells after 24 hrs by SRB assay. Conditions: A549, 24 h. In kind it is functional, cell-based. On the technique in general: In SRB staining, fixed cells bind dye roughly in proportion to their protein.
For the next experiment, the system named is Candida albicans. The experiment in a line: Antimicrobial activity against Candida albicans after 24 hrs by agar dilution method. In kind it is functional.
The subject of a further experiment is Klebsiella aerogenes. The experiment in a line: Antimicrobial activity against Aerobacter aerogenes after 24 hrs by agar dilution method. Format: functional.

SMILES strings stand for the structures. Values after ≈ are worked out from the molar mass of the structure shown.

With `COc1cc(/C=N/O)nc(-c2ccccn2)c1` [CAERULOMYCIN A], the MIC in the experiment on Pseudomonas aeruginosa worked out at 21.8 µM (≈ 5 µg/mL); with Escherichia coli, 10.9 µM (≈ 2.5 µg/mL); in the experiment with Candida albicans, 21.8 µM (≈ 5 µg/mL). Further, the IC50 was 710 nM in the experiment on HL-60, > 50 µM with K562, > 50 µM in the experiment with KB and 260 nM with A549.

As for `O=C(O)c1cn(C2CC2)c2cc(N3CCNCC3)c(F)cc2c1=O` [CIPROFLOXACIN LACTATE], the minimal inhibitory concentration (MIC) in the experiment with Pseudomonas aeruginosa came out at 3.8 µM; in the experiment on Candida albicans it was 1.2 µM; in the experiment with Klebsiella aerogenes, 0.94 µM.

As for `CC(=O)N1CCN(c2ccc(OCC3COC(Cn4ccnc4)(c4ccc(Cl)cc4Cl)O3)cc2)CC1` (centres undefined) [KETOCONAZOLE], the MIC against Pseudomonas aeruginosa came to 3.8 µM (≈ 2.02 µg/mL); in the experiment on Escherichia coli, 1.9 µM (≈ 1.01 µg/mL); with Candida albicans it was 1.2 µM (≈ 0.638 µg/mL); in the experiment on Klebsiella aerogenes, 0.94 µM (≈ 0.5 µg/mL).

As a reminder, the MIC is the smallest concentration in the dilution series that meets the test's criterion for growth inhibition. What is called IC50 is the concentration needed to halve the response being measured.
